Measured values reported in publication PMC6885571 (International Journal of Nanomedicine, 2019).
Values after ≈ are worked out from the molar mass of the structure shown. One block for each compound: values may come before it.

Key:
[1] = tested on: hCMEC/D3 cells; assay: Cellular uptake and transporter/endocytosis inhibition assay; type: cell-based, human; conditions: 30 min pre-incubation with inhibitor
Outline: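 hCMEC/D3 cells grown to 90% confluence, then pre-incubated 30 min at 37 °C, 5% CO2 with one inhibitor: verapamil 10 µM, MK571 10 µM, ko143 1 µM, […], aprotinin 200 µg/mL, colchicine 2.5 µM or […]. Nanoemulsion or HupA solution added for 1 h. Cells washed with ice-cold PBS, lysed in 1% Triton X-100, dichloromethane-extracted and analysed by HPLC; mean±SD, n=3.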

[2] = Saturation solubility of HupA in oils, surfactants and co-surfactants; type: physicochemical; conditions: thermodynamic from solid
Outline: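 Excess HupA added to 0.2 mL vehicle, vortexed 10 min, then kept 24 h at 37±0.5 °C in a shaking water bath. Mixture centrifuged at 6000 rpm for 10 min and supernatant filtered (0.45 µm). 0.1 mL diluted in methanol and dissolved drug quantified by HPLC.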

[3] = tested on: nasal mucosa; assay: Test for nasal toxicity of NEs; type: in vivo, Wistar rats; conditions: rats, intranasal, 14 consecutive days; mucosa on days 1, 7, 14
Outline: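 Male Wistar rats (200 g), four groups of three, dosed intranasally. Groups: saline (negative control), 1% sodium deoxycholate in 50 µL saline (positive control), or one of two nanoemulsions for 14 consecutive days. Nasal mucosa collected after sacrifice on days 1, 7 and 14, fixed 24 h in 10% buffered formalin, dehydrated in ethanol, cleared in xylene and paraffin-embedded. Sections stained with H&E and examined by light microscopy.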

[4] = Pharmacokinetic study after intranasal administration; type: in vivo, Wistar rats; conditions: rats
Outline: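 Wistar rats (200±20 g) anaesthetised with 10% chloral hydrate received 50 µL of formulation through a PE 10 tube inserted 1 cm into the nostril. Orbital blood and tissues taken at 0.083–24 h (11 points). Plasma or tissue homogenate alkalised with 2 mol/L NaOH, extracted with 2 mL ethyl acetate, dried under nitrogen, redissolved in methanol and assayed by HPLC. Parameters calculated by software; mean±SD, n=6.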

[5] = In vitro drug release, dialysis bag in phosphate buffer pH 6.8; type: physicochemical; conditions: at 24 h; phosphate buffer pH 6.8, 37 °C
Outline: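 Dialysis bag (12–14 kDa cut-off), pre-soaked overnight in medium, held 1 mL of freshly prepared nanoemulsion (5 mg/mL drug). Bag placed in 100 mL phosphate buffer pH 6.8 at 37 °C, shaken at 50 rpm. At set times 4 mL was withdrawn and replaced with fresh medium. HupA measured by HPLC (C18, methanol–water 43:57, 308 nm), plotted as cumulative % released versus time. Drug suspension run under the same sink conditions.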

Compound: Aprotinin
- effect of inhibitor on transport of HupA-NE across the cells ([1]; then HupA-NE 1 h): restricted transport
- effect of inhibitor on Lf-HupA-NE transport ([1]; then Lf-HupA-NE 1 h): mildly reduced

- solubility at 24 h ([2]; Capryol90, 37 °C, oil or lipid): 38.33 ± 0.15 mg/mL (≈ 158 mM)
- solubility at 24 h ([2]; Cremophor EL, 37 °C): 34.7 ± 0.09 mg/mL (≈ 143 mM)
- solubility at 24 h ([2]; Grape seed oil, 37 °C, oil or lipid): 1.96 ± 0.01 mg/mL (≈ 8.09 mM)
- solubility at 24 h ([2]; L.A.S, 37 °C): 34.96 ± 0.13 mg/mL (≈ 144 mM)
- solubility at 24 h ([2]; LABRAFIL M 1944 CS, 37 °C, oil or lipid): 19.7 ± 0.24 mg/mL (≈ 81.3 mM)
- solubility at 24 h ([2]; Labrasol, 37 °C): 102.2 ± 0.65 mg/mL (≈ 422 mM)
- solubility at 24 h ([2]; PEG400, 37 °C, organic solvent or mixture): 98.41 ± 0.35 mg/mL (≈ 406 mM)
- solubility at 24 h ([2]; Plurol Oleique CC 497, 37 °C): 15.5 ± 0.31 mg/mL (≈ 64 mM)
- solubility at 24 h ([2]; Propanediol, 37 °C, organic solvent or mixture): 65.3 ± 0.91 mg/mL (≈ 270 mM)
- solubility at 24 h ([2]; Soybean oil, 37 °C, oil or lipid): 2.73 ± 0.07 mg/mL (≈ 11.3 mM)
- solubility at 24 h ([2]; Span 80, 37 °C): 13.35 ± 0.12 mg/mL (≈ 55.1 mM)
- solubility at 24 h ([2]; Tween 80, 37 °C): 21 ± 0.45 mg/mL (≈ 86.8 mM)
- solubility at 24 h ([2]; isopropyl myristate (IPM), 37 °C, oil or lipid): 2.43 ± 0.01 mg/mL (≈ 10 mM)
Compound: C/C=C1\[C@H]2C=C(C)C[C@]1(N)c1ccc(=O)[nH]c1C2 [HupA, Huperzine A]

Compound: C[C@H](CCC(=O)[O-])[C@H]1CC[C@H]2[C@@H]3CC[C@@H]4C[C@H](O)CC[C@]4(C)[C@H]3C[C@H](O)[C@]12C.[Na+] [1% deoxycholic acid sodium solution, deoxycholic acid sodium]
- nasal mucosa toxicity (histology) [3]: extensive damage to the nasal mucosa

- AUC(0-t) ([4]; brain): 21.507 ng·h/mL
- AUC(0-∞) ([4]; brain): 23.765 ng·h/mL
- Cmax ([4]; brain): 13.29 ng/mL
- MRT(0-t) ([4]; brain): 1.255 h
- MRT(0-∞) ([4]; brain): 1.674 h
- T1/2 ([4]; brain): 1.173 h
- Tmax ([4]; brain): 0.25 h
- AUC(0-t) ([4]; plasma): 51.188 ng·h/mL
- AUC(0-∞) ([4]; plasma): 51.378 ng·h/mL
- Cmax ([4]; plasma): 56.95 ng/mL
- MRT(0-t) ([4]; plasma): 1.153 h
- MRT(0-∞) ([4]; plasma): 1.439 h
- T1/2 ([4]; plasma): 0.769 h
- Tmax ([4]; plasma): 0.25 h
- drug released [5]: 63%
Compound: C/C=C1\[C@H]2C=C(C)C[C@]1(N)c1ccc(=O)[nH]c1C2 [HupA Solution]
